According to PubChem BioAssay:
Activity calls are given as the source filed them.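 The calls were made as follows, unless noted: active = viability loss from added drug above about 55%, and viability with drug at most 40%, in both replicates (limit read from the data, passing the limit was not always enough); inconclusive = both conditions met in only one replicate; inactive = neither replicate meets both conditions.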

Assays:
[1] = reducers of endogenous Her2 protein level, primary screen, SKBR3 breast tumor cells, AlphaScreen, ATP viability (AID 461;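 active = Her2 level under about 52% in both replicate screens, with viability over 70% of control, limit read from the data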;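 as to Her2 level: lower value means less Her2 protein in the cells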;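 as to viability: percent of carrier control wells set as 100% viability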); settings: 18-24 h, measured here: SKBR3 viability, ATP luminescence, at 10 µM
[2] = target: Receptor tyrosine-protein kinase erbB-2 (Homo sapiens) (UniProt P04626); test: as above; settings: 18-24 h, at 10 µM, stronger effect = lower value
[3] = SK-BR-3 cell growth inhibitors, pilot screen, 24 h, human (AID 572;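 active = viability at or below 10% of carrier control in both of two separate runs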;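 also: compound exposure lasted between 18 and 24 h rather than exactly 24 h; 100% = carrier-treated control wells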); settings: SK-BR-3 viability, CellTiter-Glo luminescence, at 10 µM, stronger effect = lower value
[4] = HUVEC growth inhibition – cell-based, human, primary screen (AID 575;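 active = viability at or below 30% in both replicate assays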;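 also: 100% = median of untreated cell wells with 0.1% DMSO on each plate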); settings: HUVEC proliferation, CellTiter-Glo luminescence, 72 h; at 10 µM; stronger effect = lower value
Summary of the method: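 Test system – primary HUVEC, no more than 12 passages · Dosing – one dose, 10 µM final, 0.1% DMSO · Times – 72 h treatment at 37 °C · Measured by – ATP-based CellTiter-Glo luminescent read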

[5] = growth inhibitors of H69AR lung tumor, primary screen, human, duplicate replicates (AID 580;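 active = viability at or under a set limit in both replicates, limit being median viability minus 3 SD, cut at about 48% in these data, passing the limit was not always enough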;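 also: 100% = mean luminescence of untreated wells and 0% = no signal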); settings: H69AR lung tumor cells viability, ATP luminescence, 72 h; at 10 µM; stronger effect = lower value
[6] = reversal of MRP1-mediated doxorubicin resistance, pilot screen, H69AR cells, doxorubicin co-treatment (AID 601); settings: CellTiter-Glo, 72 h, at 10 µM; for differential viability (reversal): stronger effect = higher value
[7] = 384-well plate pilot, post-Golgi transport modulator project, inhibition of yeast transport mutant growth (AID 636; in the data active = inhibition above about 31%); settings: absorbance 615 nm, about 18 h, stronger effect = higher value
[8] = growth suppression of yeast trafficking mutant, preliminary HTS, modulators of trafficking downstream of Golgi apparatus project, 1536-format plate, OD 615 nm (AID 637; in the data active = inhibition above about 30%); settings: yeast transport mutant growth, absorbance 615 nm, 18 h; stronger effect = higher value
[9] = H69AR cells + 2 uM doxorubicin, measured here: viability with 2 uM doxorubicin, stronger effect = lower value
[10] = H69AR cells, compound alone cytotoxicity

Receptor tyrosine-protein kinase erbB-2 (Homo sapiens), sequence (P04626 whole entry, looked up): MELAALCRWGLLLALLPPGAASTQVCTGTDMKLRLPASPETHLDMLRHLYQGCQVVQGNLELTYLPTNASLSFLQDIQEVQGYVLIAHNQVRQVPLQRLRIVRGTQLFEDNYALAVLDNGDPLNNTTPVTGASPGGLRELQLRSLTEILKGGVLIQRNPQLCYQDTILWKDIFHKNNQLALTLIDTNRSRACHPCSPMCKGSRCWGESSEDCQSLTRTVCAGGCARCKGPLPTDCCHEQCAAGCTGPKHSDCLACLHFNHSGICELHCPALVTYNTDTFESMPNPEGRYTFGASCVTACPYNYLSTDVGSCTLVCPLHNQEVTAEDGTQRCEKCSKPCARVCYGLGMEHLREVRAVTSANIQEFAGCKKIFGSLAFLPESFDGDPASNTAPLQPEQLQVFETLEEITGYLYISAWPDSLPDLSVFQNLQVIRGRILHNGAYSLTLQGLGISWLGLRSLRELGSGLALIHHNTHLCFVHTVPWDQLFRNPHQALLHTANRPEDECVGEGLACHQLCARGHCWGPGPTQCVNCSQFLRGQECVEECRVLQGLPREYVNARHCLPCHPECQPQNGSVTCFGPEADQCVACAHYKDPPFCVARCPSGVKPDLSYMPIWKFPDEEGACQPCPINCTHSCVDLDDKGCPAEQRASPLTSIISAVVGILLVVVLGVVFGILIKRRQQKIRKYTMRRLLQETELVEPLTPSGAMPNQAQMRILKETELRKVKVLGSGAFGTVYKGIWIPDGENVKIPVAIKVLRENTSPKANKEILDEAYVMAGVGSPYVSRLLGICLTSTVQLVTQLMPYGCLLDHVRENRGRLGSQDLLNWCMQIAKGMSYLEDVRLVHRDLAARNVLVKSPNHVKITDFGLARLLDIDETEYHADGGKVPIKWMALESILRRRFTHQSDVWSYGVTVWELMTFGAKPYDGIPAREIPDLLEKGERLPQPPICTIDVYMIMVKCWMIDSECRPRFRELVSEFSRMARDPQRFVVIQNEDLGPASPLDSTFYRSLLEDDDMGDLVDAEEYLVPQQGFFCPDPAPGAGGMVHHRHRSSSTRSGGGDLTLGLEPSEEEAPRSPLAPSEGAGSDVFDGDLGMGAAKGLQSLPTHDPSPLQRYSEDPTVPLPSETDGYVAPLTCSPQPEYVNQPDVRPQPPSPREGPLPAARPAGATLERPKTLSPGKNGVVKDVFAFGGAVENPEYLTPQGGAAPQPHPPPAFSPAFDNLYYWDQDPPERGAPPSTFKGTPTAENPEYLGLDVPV

Row | Structure (SMILES) | viability [1] [%] | Her2 level [2] | viability [3] | viability [4] | viability [5] | differential viability (reversal) ([6]; H69AR cells + 2 uM doxorubicin) | viability [6, 9] [%] | viability [6, 10] [%] | inhibition [7] | inhibition [8]
1 | COc1ccc(CNC(=O)c2cc(-c3ccc(OC)c(OC)c3)on2)cc1 | 116 | 88.5% (inactive) | 116% (inactive) | 118% (inactive) | 94.4% (inactive) | 8.78% (inactive) | 85.6 | 94.4 | -5.95% (inactive) | -3.83% (inactive)
2 | COc1cc(OC)cc(-n2nnnc2SCC(=O)N2CCCC2)c1 | 87 | 79% (inactive) | 87% (inactive) | 94.9% (inactive) | 87.4% (inactive) | -4.62% (inactive) | 92 | 87.4 | -2.11% (inactive) | 0.36% (inactive)
3 | O=C(Nc1ccccc1N1CCCCC1)c1ncoc1-c1ccc(F)cc1 | 115 | 109% (inactive) | 115% (inactive) | 78.1% (inactive) | 84.6% (inactive) | -1.2% (inactive) | 85.8 | 84.6 | -3.47% (inactive) | -2.86% (inactive)
4 | Cc1ccc(S(=O)(=O)N2C(=O)CCC2C(=O)Nc2ccc3c(c2)OCCO3)cc1 (stereo not given) | 109 | 96.5% (inactive) | 109% (inactive) | 93.6% (inactive) | 89.7% (inactive) | -4.12% (inactive) | 93.8 | 89.7 | -1.69% (inactive) | -1.67% (inactive)
5 | Cc1c(Br)c(C(F)(F)F)nn1CC(=O)NCCN1CCOCC1 | 122 | 100% (inactive) | 122% (inactive) | 108% (inactive) | 96.6% (inactive) | 10.3% (inactive) | 86.3 | 96.6 | -6.27% (inactive) | 2.1% (inactive)
6 | CC1=Nn2c(nnc2-c2ccccn2)SC1 | 94 | 104% (inactive) | 94% (inactive) | 88.7% (inactive) | 99.5% (inactive) | 11.3% (inactive) | 88.2 | 99.5 | -4.4% (inactive) | -1.9% (inactive)
7 | CN1CCc2nc(SCC(=O)Nc3ccc(F)cc3)c(C#N)cc2C1 | 90.5 | 91.5% (inactive) | 90.5% (inactive) | 94.2% (inactive) | 97% (inactive) | -4.23% (inactive) | 101 | 97 | -5.33% (inactive) | 4.1% (inactive)
8 | COc1ccc(/C(O)=C2/C(=O)C(=O)N(CCN(C)C)C2c2ccccn2)cc1OC (stereo not given) | 92.5 | 91.5% (inactive) | 92.5% (inactive) | 103% (inactive) | 91.5% (inactive) | 3.17% (inactive) | 88.3 | 91.5 | -4.19% (inactive) | -6.19% (inactive)
9 | O=C(NC1CCCCC1)n1c(=O)oc2ccc(Cl)cc21 | 118 | 92% (inactive) | 118% (inactive) | 94.8% (inactive) | 94.2% (inactive) | 17.5% (inactive) | 76.7 | 94.2 | -2.73% (inactive) | -7.62% (inactive)
10 | CCOC(=O)Cn1c2c(c(=N)c3ccccc31)CCC2 | 122 | 98% (inactive) | 122% (inactive) | 89.4% (inactive) | 92.6% (inactive) | 2.31% (inactive) | 90.3 | 92.6 | -6.27% (inactive) | -1.15% (inactive)
11 | C=CCn1c(COc2ccccc2)nnc1SCC(=O)C(C)(C)C | 78 | 107% (inactive) | 78% (inactive) | 102% (inactive) | 97.8% (inactive) | 5.13% (inactive) | 92.6 | 97.8 | -1.95% (inactive) | -4.67% (inactive)
12 | COc1ccccc1NC(=O)C(O)C(O)C(=O)Nc1ccccc1OC (stereo not given) | 111 | 104% (inactive) | 111% (inactive) | 116% (inactive) | 96.1% (inactive) | 4.04% (inactive) | 92.1 | 96.1 | -7.43% (inactive) | -2.83% (inactive)
13 | Cc1ccnc(NC(=O)CCC(=O)N(CC(=O)NC2CCCCC2)c2cccc(C)c2C)c1 | 92.5 | 97.5% (inactive) | 92.5% (inactive) | 92.1% (inactive) | 86.7% (inactive) | -7.79% (inactive) | 94.5 | 86.7 | 0% (inactive) | 22.6% (inactive)
14 | CCCc1nnc(SCC(=O)N2CCOCC2)n1Cc1ccco1 | 126 | 87.5% (inactive) | 126% (inactive) | 109% (inactive) | 96.9% (inactive) | 15.3% (inactive) | 81.6 | 96.9 | -4.67% (inactive) | -6.39% (inactive)
15 | CCOC(=O)c1ccc(NS(=O)(=O)c2cccc3nsnc23)cc1 | 90.5 | 106% (inactive) | 90.5% (inactive) | 113% (inactive) | 95.9% (inactive) | -3.26% (inactive) | 99.1 | 95.9 | 1.2% (inactive) | 2.22% (inactive)
16 | Cc1cc(C)c2c(n1)sc1c(N3CCOCC3)ncnc12 | 91 | 90% (inactive) | 91% (inactive) | 25.4% (active) | 76.6% (inactive) | 0.885% (inactive) | 75.7 | 76.6 | -6.35% (inactive) | 0.67% (inactive)

Row | Structure (SMILES) | viability [1] [%] | Her2 level [2] | viability [3] | viability [4] | viability [5] | differential viability (reversal) ([6]; H69AR cells + 2 uM doxorubicin) | viability [6, 9] [%] | viability [6, 10] [%] | inhibition [7] | inhibition [8]
17 | CCSc1nnc(-c2cccs2)o1 | 89 | 106% (inactive) | 89% (inactive) | 87.3% (inactive) | 92.3% (inactive) | -4.3% (inactive) | 96.6 | 92.3 | -0.13% (inactive) | -2.83% (inactive)
18 | COc1ccc(OC)c(C2C(C#N)=C(N)Oc3cc(C)[nH]c(=O)c32)c1 (stereo not given) | 92 | 84.5% (inactive) | 92% (inactive) | 83.8% (inactive) | 99.5% (inactive) | 0.505% (inactive) | 99 | 99.5 | -3.87% (inactive) | 0.49% (inactive)
19 | CCOC(=O)N1CCN(c2nc(-c3ccc(Cl)cc3)cs2)CC1 | 79.5 | 125% (inactive) | 79.5% (inactive) | 98.3% (inactive) | 89.1% (inactive) | -9.49% (inactive) | 98.6 | 89.1 | -4.23% (inactive) | -7.83% (inactive)
20 | CCOC(=O)C1=C(C)OC(N)=C(C#N)C1c1ccoc1 (stereo not given) | 111 | 107% (inactive) | 111% (inactive) | 88.1% (inactive) | 95.3% (inactive) | 11.2% (inactive) | 84 | 95.3 | 1.04% (inactive) | -4.17% (inactive)
21 | Cc1cc(OCC(O)CN2CCN(CCO)CC2)ccc1C(C)C (stereo not given) | 86.5 | 96% (inactive) | 86.5% (inactive) | 101% (inactive) | 95.3% (inactive) | 10.5% (inactive) | 84.8 | 95.3 | -2.21% (inactive) | -1.67% (inactive)
22 | CC(C(=O)NCc1cccnc1)N1C(=O)c2ccccc2C1=O (stereo not given) | 103 | 97% (inactive) | 103% (inactive) | 99.9% (inactive) | 93.7% (inactive) | -3.79% (inactive) | 97.5 | 93.7 | -3.03% (inactive) | -4.36% (inactive)
23 | Cc1cc(C(=O)N2CCN(c3ncccn3)CC2)cs1 | 90 | 94.5% (inactive) | 90% (inactive) | 104% (inactive) | 102% (inactive) | 11.2% (inactive) | 90.8 | 102 | -5.87% (inactive) | -1.15% (inactive)
24 | Cc1ncoc1C(=O)Nc1ccccc1C(N)=O | 104 | 101% (inactive) | 104% (inactive) | 106% (inactive) | 102% (inactive) | 16.3% (inactive) | 85.5 | 102 | -6.08% (inactive) | -1% (inactive)
25 | O=C1Nc2ccccc2OC1CC(=O)N1CCCC1 (stereo not given) | 88.5 | 91.5% (inactive) | 88.5% (inactive) | 94.7% (inactive) | 102% (inactive) | 11.9% (inactive) | 90.5 | 102 | -2.53% (inactive) | 0.66% (inactive)
26 | O=C(CCCc1cccs1)Nc1nc2c(s1)CCCC2 | 86.5 | 74% (inactive) | 86.5% (inactive) | 55.3% (inactive) | 84.5% (inactive) | 2.73% (inactive) | 81.7 | 84.5 | -9.19% (inactive) | 0.82% (inactive)
27 | COCCNC(=O)c1c(N)n(CCC2=CCCCC2)c2nc3ccccc3nc12 | 102 | 92% (inactive) | 102% (inactive) | 78.3% (inactive) | 89% (inactive) | 10.8% (inactive) | 78.2 | 89 | -6.03% (inactive) | -2.38% (inactive)
28 | Cc1nc(CCNC(=O)c2ccccc2)cs1 | 92.5 | 95% (inactive) | 92.5% (inactive) | 106% (inactive) | 98.5% (inactive) | 7.85% (inactive) | 90.6 | 98.5 | 0.27% (inactive) | 4.03% (inactive)
29 | COC(=O)c1ccc(C)c(NS(=O)(=O)c2ccc3c(c2)OCCO3)c1 | 87.5 | 74% (inactive) | 87.5% (inactive) | 49.2% (inactive) | 35% (active) | -37% (inactive) | 72 | 35 | 1.54% (inactive) | -3.67% (inactive)
30 | Cc1sc2ncn3ncnc3c2c1C | 91 | 96.5% (inactive) | 91% (inactive) | 50.7% (inactive) | 90.5% (inactive) | -8.71% (inactive) | 99.2 | 90.5 | 6.13% (inactive) | 4.26% (inactive)
31 | O=C(CSc1ncnc2c1oc1ccccc12)Nc1ccccc1F | 96.5 | 101% (inactive) | 96.5% (inactive) | 72% (inactive) | 90.5% (inactive) | 7.33% (inactive) | 83.1 | 90.5 | -2.27% (inactive) | -1.33% (inactive)
